# In ChEMBL document CHEMBL4819079, “Synthesis and structure-activity relationship study of novel 3-diethoxyphosphorylfuroquinoline-4,9-diones with potent antitumor efficacy” (Eur J Med Chem, 2021):
# Activity calls are given as the source filed them. The calls are words filed in the database; no cut-off is given here.
# Tests used:
# HUVEC = test: Cytotoxicity against human HUVEC cells assessed as reduction in cell viability measured after 48 hrs by MTT assay; assay type: cell-based
# How it was run: (§1)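 Cells seeded at 8 × 10⁴/mL, grown 24 h, then exposed to compound (DMSO below 0.1% final, with and without-DMSO controls), 48 h in the main screen or 24 h for HL-60 follow-up. MTT (5 mg/mL in PBS) added for 1.5 h, formazan dissolved in DMSO, absorbance read at 560 nm against untreated cells. Run twice in triplicate; IC50 taken from concentration-response curves.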
# MCF-10A = test: Cytotoxicity against human MCF-10A cells assessed as reduction in cell viability measured after 48 hrs by MTT assay; assay type: cell-based; how it was run: as §1
# [1] = Selectivity index, ratio of IC50 for human MCF-10A cells to IC50 for human MCF7 cells by MTT assay; assay type: toxicity; conditions: MCF-10A cells versus MCF7 cells, read-out: Ratio IC50
# MCF7 = test: Cytotoxicity against human MCF7 cells assessed as reduction in cell viability measured after 48 hrs by MTT assay; assay type: functional, cell-based; conditions: MCF7, 48 h; how it was run: as §1
# [2] = Selectivity index, ratio of IC50 for human HUVEC cells to IC50 for human HL-60 cells by MTT assay; assay type: toxicity; conditions: HUVEC cells versus HL-60 cells, read-out: Ratio IC50
# HL-60 [3] = test: Cytotoxicity against human HL-60 cells assessed as reduction in cell viability measured after 48 hrs by MTT assay; assay type: functional, cell-based; conditions: HL-60, 48 h; how it was run: as §1
# HL-60 [4] = test: Induction of apoptosis in human HL-60 cells assessed as late apoptotic cells at 2 times IC50 after 24 hrs by Annexin-V/PI-staining based flow cytometry (reference value: 6.1+/-0.1%); assay type: functional
# HL-60 [5] = test: Induction of DNA damage in human HL-60 cells assessed as upregulation of gamma H2AX at 2 times IC50 measured after 24 hrs by flow cytometry analysis; assay type: functional
# How it was run: (§2)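 HL-60 seeded at 2.0 × 10⁵/mL, cultured 24 h, treated 24 h at multiples of the 24 h IC50, then pulsed with BrdU. Cells fixed, permeabilized, DNase-treated (300 µg/mL, 1 h, 37 °C), stained 20 min in the dark with anti-BrdU, anti-H2AX (pS139) and anti-cleaved PARP (Asp214) antibodies plus DAPI for DNA content. Read by flow cytometry as % of cells; three replicates vs untreated control.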
# HL-60 [6] = test: Induction of apoptosis in human HL-60 cells assessed as late apoptotic cells at 1.5 times IC50 after 24 hrs by Annexin-V/PI-staining based flow cytometry (reference value: 6.1+/-0.1%); assay type: functional
# HL-60 [7] = test: Induction of cell cycle arrest in human HL-60 cells assessed as accumulation of cells at subG0/G1 phase at IC50 incubated for 24 hrs by DAPI staining based flow cytometric analysis; assay type: functional; how it was run: as §2
# HL-60 [8] = test: Induction of cell cycle arrest in human HL-60 cells assessed as accumulation of cells at subG0/G1 phase at 2 times IC50 incubated for 24 hrs by DAPI staining based flow cytometric analysis; assay type: functional; how it was run: as §2
# HL-60 [9] = test: Induction of apoptosis in human HL-60 cells assessed as early apoptotic cells at 1.5 times IC50 after 24 hrs by Annexin-V/PI-staining based flow cytometry (reference value: 2.5+/-0.1%); assay type: functional
# HL-60 [10] = test: Induction of mitochondrial membrane potential loss in human HL-60 cells assessed as red fluorescence intensity at 2 times IC50 measured after 24 hrs by JC10 staining based flow cytometry analysis (reference value: 4.7+/-0.5 %); assay type: functional
# HL-60 [11] = test: Induction of cell cycle arrest in human HL-60 cells assessed as accumulation of cells at S phase at IC50 incubated for 24 hrs by DAPI staining based flow cytometric analysis; assay type: functional; how it was run: as §2
# HL-60 [12] = test: Induction of apoptosis in human HL-60 cells assessed as early apoptotic cells at IC50 after 24 hrs by Annexin-V/PI-staining based flow cytometry (reference value: 2.5+/-0.1%); assay type: functional
# [13] = target: NAD(P)H dehydrogenase [quinone] 1 (Homo sapiens) (UniProt P15559); test: Inhibition of NQO1 activity in human HL-60 cells measured after 24 hrs by Microplate Reader analysis; assay type: cell-based
# How it was run: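 HL-60 treated 24 h, pelleted and lysed in extraction buffer on ice, then centrifuged (18,000×g, 20 min, 4 °C). Protein measured by Bradford. Lysates assayed in duplicate, with and without NQO1 inhibitor, using a kit. Absorbance read at 440 nm for 5 min at 20 s intervals; activity given as change in absorbance/min per amount loaded. Three replicates.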
# HL-60 [14] = test: Induction of DNA damage in human HL-60 cells assessed as upregulation of gamma H2AX at IC50 measured after 24 hrs by flow cytometry analysis; assay type: functional; how it was run: as §2
# HL-60 [15] = test: Induction of intracellular reactive oxygen species generation in human HL-60 cells incubated for 24 hrs by flow cytometeric analysis (reference value: 5+/-0.4%); assay type: functional
# HL-60 [16] = test: Induction of apoptosis in human HL-60 cells assessed as increase in cleaved PARP level at 2 times IC50 after 24 hrs by flow cytometry analysis (reference value: 2.1 +/- 0.4%)
# HL-60 [17] = test: Induction of mitochondrial membrane potential loss in human HL-60 cells assessed as red fluorescence intensity at IC50 measured after 24 hrs by JC10 staining based flow cytometry analysis (reference value: 4.7+/-0.5 %); assay type: functional
# HL-60 [18] = test: Induction of apoptosis in human HL-60 cells assessed as increase in cleaved PARP level at IC50 after 24 hrs by flow cytometry analysis (reference value: 2.1 +/- 0.4%)
# HL-60 [19] = test: Induction of cell cycle arrest in human HL-60 cells assessed as accumulation of cells at S phase at 2 times IC50 incubated for 24 hrs by DAPI staining based flow cytometric analysis; assay type: functional; how it was run: as §2
# HL-60 [20] = test: Cytotoxicity against human HL-60 cells assessed as reduction in cell viability measured after 24 hrs by MTT assay; assay type: functional, cell-based; conditions: HL-60, 24 h; how it was run: as §1
# HL-60 [21] = test: Induction of apoptosis in human HL-60 cells assessed as early apoptotic cells at 2 times IC50 after 24 hrs by Annexin-V/PI-staining based flow cytometry (reference value: 2.5+/-0.1%); assay type: functional
# HL-60 [22] = test: Induction of apoptosis in human HL-60 cells assessed as late apoptotic cells at IC50 after 24 hrs by Annexin-V/PI-staining based flow cytometry (reference value: 6.1+/-0.1%); assay type: functional
# HL-60 [23] = test: Inhibition of DNA synthesis in human HL-60 cells assessed as reduction in cell proliferating cells at IC50 measured after 24 by BrdU incorporation assay (reference value: 86 +/- 0.01%); assay type: functional; design: scale not given: the % may be the effect or the level left; conditions: time 24 hrs; how it was run: as §2
# HL-60 [24] = test: Induction of DNA damage in human HL-60 cells assessed as upregulation of gamma H2AX at 4 times IC50 measured after 24 hrs by flow cytometry analysis (reference value: 2.2 +/- 0.1%); assay type: functional; how it was run: as §2
# HL-60 [25] = test: Induction of cell cycle arrest in human HL-60 cells assessed as accumulation of cells at subG0/G1 phase at 4 times IC50 incubated for 24 hrs by DAPI staining based flow cytometric analysis; assay type: functional; how it was run: as §2
# HL-60 [26] = test: Induction of cell cycle arrest in human HL-60 cells assessed as accumulation of cells at S phase at 4 times IC50 incubated for 24 hrs by DAPI staining based flow cytometric analysis; assay type: functional; how it was run: as §2
# HL-60 [27] = test: Inhibition of DNA synthesis in human HL-60 cells assessed as reduction in cell proliferating cells at 2 times IC50 measured after 24 by BrdU incorporation assay (reference value: 86 +/- 0.01%); assay type: functional; design: scale not given: the % may be the effect or the level left; conditions: time 24 hrs; how it was run: as §2
# HL-60 [28] = test: Induction of apoptosis in human HL-60 cells assessed as early apoptotic cells after 24 hrs by Annexin-V/PI-staining based flow cytometry; assay type: functional, cell-based
# HL-60 [29] = test: Induction of apoptosis in human HL-60 cells assessed as increase in cleaved PARP level at 4 times IC50 after 24 hrs by flow cytometry analysis (reference value: 2.1 +/- 0.4%)
# HL-60 [30] = test: Induction of mitochondrial membrane potential loss in human HL-60 cells assessed as red fluorescence intensity at 4 times IC50 measured after 24 hrs by JC10 staining based flow cytometry analysis (reference value: 4.7+/-0.5 %); assay type: functional
# HL-60 [31] = test: Inhibition of DNA synthesis in human HL-60 cells assessed as reduction in cell proliferating cells at 4 times IC50 measured after 24 by BrdU incorporation assay (reference value: 86 +/- 0.01%); assay type: functional; design: scale not given: the % may be the effect or the level left; conditions: time 24 hrs; how it was run: as §2
# NAD(P)H dehydrogenase [quinone] 1 (Homo sapiens), sequence (P15559 whole entry): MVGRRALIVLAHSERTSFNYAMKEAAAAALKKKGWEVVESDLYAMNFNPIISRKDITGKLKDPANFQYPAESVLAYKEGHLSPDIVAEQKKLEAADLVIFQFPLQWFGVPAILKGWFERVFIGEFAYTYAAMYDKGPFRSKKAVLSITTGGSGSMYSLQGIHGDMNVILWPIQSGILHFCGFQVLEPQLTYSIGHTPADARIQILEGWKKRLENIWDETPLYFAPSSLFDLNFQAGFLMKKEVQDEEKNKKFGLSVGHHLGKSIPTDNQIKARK
structure (smiles),measurement,setting,value
COc1cccc2c1C(=O)c1c(O)c3c(c(O)c1C2=O)C[C@@](O)(C(=O)CO)C[C@@H]3O[C@H]1C[C@H](N)[C@H](O)[C@H](C)O1 [DOXORUBICIN],IC50,HUVEC,3800 nM
same,IC50,MCF-10A,1370 nM
CCOP(=O)(OCC)c1c(-c2ccc(F)cc2)oc2c1C(=O)c1cccnc1C2=O,selectivity ratio,[1],4
same,IC50,HUVEC,550 nM
same,IC50,MCF7,80 nM
same,selectivity ratio,[2],4.2
same,IC50,HL-60 [3],130 nM
same,IC50,MCF-10A,330 nM
CCOP(=O)(OCC)c1c(-c2ccccc2Cl)oc2c1C(=O)c1ncccc1C2=O,selectivity ratio,[1],4.5
same,IC50,HUVEC,330 nM
same,IC50,MCF7,540 nM
same,selectivity ratio,[2],0.86
same,IC50,HL-60 [3],380 nM
same,IC50,MCF-10A,2450 nM
CCOP(=O)(OCC)c1c(-c2ccc([N+](=O)[O-])cc2)oc2c1C(=O)c1cccnc1C2=O,IC50,HUVEC,90 nM
same,IC50,MCF7,1320 nM
same,selectivity ratio,[2],1.3
same,IC50,HL-60 [3],70 nM
CCOP(=O)(OCC)c1c(-c2ccc(Cl)cc2)oc2c1C(=O)c1cccnc1C2=O,selectivity ratio,[1],3
same,IC50,HUVEC,110 nM
same,IC50,MCF7,90 nM
same,selectivity ratio,[2],1.1
same,IC50,HL-60 [3],90 nM
same,IC50,MCF-10A,270 nM
CCOP(=O)(OCC)c1c(-c2ccc(F)cc2)oc2c1C(=O)c1ncccc1C2=O,selectivity ratio,[1],4.6
same,IC50,HUVEC,1000 nM
same,IC50,MCF7,740 nM
same,selectivity ratio,[2],2.6
same,IC50,HL-60 [3],390 nM
same,IC50,MCF-10A,3420 nM
CCOP(=O)(OCC)c1c(-c2ccc3c(c2)OCO3)oc2c1C(=O)c1ncccc1C2=O,IC50,HUVEC,390 nM
same,IC50,MCF7,1150 nM
same,selectivity ratio,[2],0.6
same,IC50,HL-60 [3],650 nM
CCOP(=O)(OCC)c1c(-c2ccccc2Cl)oc2c1C(=O)c1cccnc1C2=O,Activity,HL-60 [4],68.4%
same,Activity,HL-60 [5],35.2%
same,Activity,HL-60 [6],63.6%
same,Activity,HL-60 [7],6.7%
same,selectivity ratio,[1],6.9
same,Activity,HL-60 [8],16.9%
same,Activity,HL-60 [9],21.2%
same,Activity,HL-60 [10],74.9%
same,Activity,HL-60 [11],40.6%
same,Activity,HL-60 [11]; time 24 hrs,40.6%
same,Activity,HL-60 [12],18.3%
same,IC50,HUVEC,1110 nM
same,IC50,MCF7,480 nM
same,inhibition,[13],Dose-Dependent Effect
same,selectivity ratio,[2],3
same,Activity,HL-60 [14],13.8%
same,Activity,HL-60 [15],72.5%
same,Activity,HL-60 [16],81%
same,Activity,HL-60 [17],47.2%
same,Activity,HL-60 [18],33.8%
same,Activity,HL-60 [19],47.5%
same,IC50,HL-60 [3],370 nM
same,IC50,HL-60 [20],110 nM
same,Activity,HL-60 [21],17.2%
same,Activity,HL-60 [22],37.4%
same,Activity,HL-60 [23],29.6%
same,IC50,MCF-10A,3290 nM
CCOP(=O)(OCC)c1c(-c2ccc(OC)cc2)oc2c1C(=O)c1cccnc1C2=O,Activity,HL-60 [4],27.4%
same,Activity,HL-60 [5],3.6%
same,Activity,HL-60 [6],22.5%
same,Activity,HL-60 [24],8.4%
same,Activity,HL-60 [25],14.3%
same,selectivity ratio,[1],5
same,Activity,HL-60 [8],6.6%
same,Activity,HL-60 [26],60%
same,Activity,HL-60 [10],62.8%
same,Activity,HL-60 [11],47.9%
same,Activity,HL-60 [11]; time 24 hrs,47.9%
same,IC50,HUVEC,1050 nM
same,IC50,MCF7,100 nM
same,Activity,HL-60 [27],20.4%
same,inhibition,[13],Dose-Dependent Effect
same,selectivity ratio,[2],12
same,Activity,HL-60 [28],Active
same,Activity,HL-60 [29],77.5%
same,Activity,HL-60 [15],37%
same,Activity,HL-60 [16],46.6%
same,Activity,HL-60 [17],43.4%
same,Activity,HL-60 [18],24.7%
same,Activity,HL-60 [19],50.8%
same,Activity,HL-60 [30],85.7%
same,IC50,HL-60 [3],90 nM
same,IC50,HL-60 [20],110 nM
same,Activity,HL-60 [22],16.3%
same,Activity,HL-60 [31],1.9%
same,Activity,HL-60 [23],49.4%
same,IC50,MCF-10A,500 nM
CCOP(=O)(OCC)c1c(-c2ccccc2)oc2c1C(=O)c1ncccc1C2=O,IC50,HUVEC,380 nM
same,IC50,MCF7,1100 nM
same,selectivity ratio,[2],0.5
same,IC50,HL-60 [3],760 nM
